Results gathered from unrelated publications.
Protocols differ between the studies behind these lines.
Target: Interleukin-1 receptor-associated kinase 4 (IRAK4, Homo sapiens, UniProt Q9NWZ3)
One construct used (Q9NWZ3 1-460): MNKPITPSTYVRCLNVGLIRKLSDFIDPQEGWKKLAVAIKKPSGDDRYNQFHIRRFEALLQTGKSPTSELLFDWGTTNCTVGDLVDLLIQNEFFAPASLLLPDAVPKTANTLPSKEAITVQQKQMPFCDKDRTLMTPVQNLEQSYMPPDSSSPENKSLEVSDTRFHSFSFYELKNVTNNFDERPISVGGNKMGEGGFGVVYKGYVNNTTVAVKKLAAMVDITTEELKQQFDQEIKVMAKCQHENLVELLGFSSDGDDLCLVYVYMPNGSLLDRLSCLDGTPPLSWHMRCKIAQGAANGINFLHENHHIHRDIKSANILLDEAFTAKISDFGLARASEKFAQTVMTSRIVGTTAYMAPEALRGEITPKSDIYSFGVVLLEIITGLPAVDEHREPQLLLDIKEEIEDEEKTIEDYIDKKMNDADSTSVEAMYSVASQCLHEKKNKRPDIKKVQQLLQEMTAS

SMILES | read-out | action | method | tested at | quantity | result
Cn1c(=O)n(-c2ccc(C(C)(C)C#N)cc2)c2c3cc(-c4cnc5ccccc5c4)ccc3ncc21 | enzyme activity | inhibitor |  | 10 µM | remaining activity | 78%
CO[C@@H](C)c1c(Nc2ccc([C@H](N(C)C(=O)C3CCS(=O)(=O)CC3)C(F)(F)F)cc2)cnc2cc(Cl)nn12 | cell-free assay |  | competition with immobilised ligand | 1 µM | remaining binding | 88%
CN(C)C1CCN(CC#Cc2nn(C3CCCC3)c3nc(NCc4ccccc4)ncc23)C1 (centres unmarked) | enzyme activity | inhibitor | FRET | 1 µM | inhibition | 3%
COc1cc2ncnc(Nc3ccc(Oc4ccccc4)cc3C)c2cc1OC | enzyme activity | inhibitor |  | 1 µM | inhibition | 0%
Nc1ncnc2occ(-c3ccc(NC(=O)Nc4cc(C(F)(F)F)ccc4F)cc3)c12 | cell-free assay | inhibitor |  | 20 µM | remaining signal | 46%
CC1=C(C#N)C(c2ccc3c(c2)c(NC(=O)c2ccccc2C)nn3C)C(C#N)=C(C)N1 | cell-free assay |  | competition with immobilised ligand | 1 µM | remaining binding | 7.5%
CSc1nc(C)c(-c2ccnc(Nc3ccc(N4CCOCC4)cc3)c2)[nH]1 | enzyme activity | inhibitor |  | 10 µM | inhibition | 45.8%
CN1CC(Oc2cnc(C#N)cc2-c2ccn3nc(NC(=O)C4CC4)cc3c2)C1 | enzyme activity | inhibitor |  | 1 µM | inhibition | 1%
CNCc1ccccc1-c1csc([C@@H](C)Nc2nc(C)nc3cc(OC)c(OC)cc23)c1 | cell-free assay |  | competition with immobilised ligand | 1 µM | remaining binding | 76%
O=C(Nc1cnn(-c2csc(C(=O)NC3COC3)c2)c1)Nc1ccccc1Cl | enzyme activity | inhibitor |  | 5 µM | remaining activity | 92.1%
COc1cc(/C=C/C(=O)CC(=O)/C=C/c2ccc(O)c(OC)c2)ccc1O | enzyme activity | inhibitor |  | 1 µM | activity vs control | 71%
CS(=O)(=O)N1CCCC(NC(=O)[C@H](CCC2CCCCC2)NC(=O)c2ccc(CNC(=O)c3cnc4ccccn34)cc2)C1 (some centres unmarked) | cell-free assay |  | competition with immobilised ligand | 0.1 µM | remaining binding | 100%
CC(C)(C)c1nc(-c2cccc(NS(=O)(=O)c3c(F)cccc3F)c2F)c(-c2ccnc(N)n2)s1 | enzyme activity | inhibitor | radiometric | 1 µM | remaining activity | 103%
CCN(CC)CCNC(=O)c1c(C)[nH]c(/C=C2\C(=O)Nc3ccc(F)cc32)c1C | enzyme activity | inhibitor |  | 0.3 µM | inhibition | 28%
CC(=O)Nc1c(C(C)=O)c(=O)n(C)c2nc(-c3ccc(Cl)cc3Cl)c(-c3ccc(Cl)cc3)cc12 | cell-free assay |  | competition with immobilised ligand | 1 µM | remaining binding | 100%
O=C(CSc1nc2nccnc2c(=O)n1CCc1ccccc1)Nc1nccs1 | enzyme activity | inhibitor |  | 10 µM | inhibition | 10%
O=C1NC(=O)c2cc(Nc3ccc(F)cc3)c(Nc3ccc(F)cc3)cc21 | cell-free assay |  |  | 0.5 µM | remaining signal | 98.1%
Cc1cc(NC(=O)c2cccc3cc(-c4cccc5[nH]nc(N)c45)ccc23)ccc1F | enzyme activity | inhibitor |  | 0.1 µM | activity vs control | 99%
FC(F)c1nc2ccccc2n1-c1nc(N2CCOCC2)nc(N2CCOCC2)n1 | enzyme activity | inhibitor |  | 10 µM | remaining activity | 102%
O=C1Nc2ccc(Cl)cc2C1=Cc1cc(Cl)c(O)c(Cl)c1 | cell-free assay |  |  | 0.5 µM | remaining signal | 101%
CCc1ccccc1C(=O)Nc1n[nH]c2c(C)c(F)c(C3C(C#N)=C(C)N(C)C(C)=C3C#N)cc12 | cell-free assay |  | competition with immobilised ligand | 1 µM | remaining binding | 100%
F[C@@H]1CCN(c2nccc(-c3cnn4ncccc34)n2)C1 | binding |  |  | 1 µM | remaining binding | 100%
Cc1ccc(Nc2nccc(N(C)c3ccc4c(C)n(C)nc4c3)n2)cc1S(N)(=O)=O | enzyme activity | inhibitor |  | 0.5 µM | remaining activity | 98.4%
Cc1cnc(NC2CCOCC2)nc1-n1cnc(C(=O)NC(CN)c2cc(F)cc(Cl)c2)c1 (centres unmarked) | enzyme activity | inhibitor | radiometric | 1 µM | remaining activity | 104%
COc1cc(Cl)c(C(=O)N[C@@H](CN[C@H]2CC[C@@H](N)CC2)Cc2ccc(C#N)cc2)cc1-c1ccc(CN[C@H](C)c2ccc(C)cc2)o1 | enzyme activity | inhibitor |  | 1 µM | remaining activity | 89%
c1ccc(N2CCN(Cc3nc4ccccc4[nH]3)CC2)nc1 | binding |  | competition with immobilised ligand | 1 µM | remaining binding | 100%
FC(F)(F)Oc1cccc(-c2cnc3ccc(-c4ccncc4)nn23)c1 | enzyme activity | inhibitor | radiometric | 5 µM | activity vs control | 10%
CCC(=O)N[C@H]1CC[C@@H](C(=O)N(C)c2ccc(-c3nc4ccccc4o3)cc2)C1 | cell-free assay |  | competition with immobilised ligand | 1 µM | remaining binding | 87%
COc1ccc(COc2ccc(Cc3cnc(N)nc3N)cc2OC)cc1 | cell-free assay |  |  | 0.5 µM | remaining signal | 110%
